ChEMBL document CHEMBL2146438, “Radiolabeled cyclosaligenyl monophosphates of 5-iodo-2'-deoxyuridine, 5-iodo-3'-fluoro-2',3'-dideoxyuridine, and 3'-fluorothymidine for molecular radiotherapy of cancer: synthesis and biological evaluation” (J Med Chem, 2012)

How the values were obtained:
[1] = Chemical stability of the compound in phosphate buffer at pH 7.3; format: physicochemical
OVCAR-3 [2] = assay: Cellular uptake in human OVCAR3 cells at 35.1 +/- 0.3 kBq/mL after 6 hrs by gamma counting; format: ADME, cell-based; settings: ovcar-3, 6 h
Summary of the method: (§1)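 Time-course uptake in LS 174T or OVCAR-3 cells at 35.1±0.3 kBq/mL, continued to 6 h; cell-associated 125I counted; mean and std dev, n = 3 per time.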

[3] = Cellular uptake in human LS 174T cells by gamma counting; format: ADME, cell-based; settings: ls174t
[4] = Half life of the compound in phosphate buffer at pH 7.3; format: physicochemical
[5] = Cellular uptake in human LS 174T cells at 35.1 +/- 0.3 kBq/mL after 3 hrs by gamma counting; format: ADME, cell-based; settings: ls174t
Summary of the method: (§2)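 Time-course uptake of resolved 125I-labelled diastereomers in LS 174T (colorectal) or OVCAR-3 (ovarian) cells at the stated radioactive concentration; cell-associated radioactivity counted at each time point; mean and std dev, n = 3 per time.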

[6] = Cellular uptake in human LS 174T cells at 35.1 +/- 0.3 kBq/mL after 6 hrs by gamma counting; format: ADME, cell-based; settings: ls174t; summary of the method: as §1
OVCAR-3 [7] = assay: Cellular uptake in human OVCAR3 cells at 35.1 +/- 0.3 kBq/mL after 3 hrs by gamma counting; format: ADME, cell-based; settings: ovcar-3, 3 h; summary of the method: as §2
OVCAR-3 [8] = assay: Cellular uptake in human OVCAR3 cells at 46.9 +/- 1.1 kBq/mL up to 90 mins by gamma counting; format: ADME, cell-based; settings: ovcar-3, 1.5 h; summary of the method: as §2
[9] = Cytotoxicity against human LS 174T cells assessed as colony formation at 114.5 kBq/mL incubated for 4 hrs measured after 21 days by clonogenic assay; format: functional, LS174T
Summary of the method: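 LS 174T cells exposed 4 h to 114.5 kBq/mL 125I agent, cultured 24 h in nonradioactive medium, then harvested and plated; colonies counted after 21 days; surviving fraction = treated colonies / untreated control colonies.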

OVCAR-3 [10] = assay: Cellular uptake in human OVCAR3 cells after 3 hrs by gamma counting; format: ADME, cell-based; settings: ovcar-3, 3 h
Summary of the method: (§3)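 Concentration-dependent uptake: LS 174T or OVCAR-3 cells exposed to increasing concentrations of 125I-labelled diastereomers for 3 h; 131IUdR added to the medium as internal standard of proliferation; saturable uptake fitted to give Bmax as molecules/cell.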

[11] = Cellular uptake in human LS 174T cells after 3 hrs by gamma counting; format: ADME, cell-based; settings: ls174t; summary of the method: as §3
[12] = Cellular uptake in human LS 174T cells at 46.9 +/- 1.1 kBq/mL up to 90 mins by gamma counting; format: ADME, cell-based; settings: ls174t, 1.5 h; summary of the method: as §2
[13] = Cellular uptake in human LS 174T cells at 46.9 +/- 1.1 kBq/mL after 90 mins by gamma counting; format: ADME, cell-based; settings: ls174t, 1.5 h; summary of the method: as §2
[14] = Cellular uptake in human U87MG cells by gamma counting; format: ADME, cell-based; settings: u-87mg atcc
OVCAR-3 [15] = assay: Cellular uptake in human OVCAR3 cells at 46.9 +/- 1.1 kBq/mL after 90 mins by gamma counting; format: ADME, cell-based; settings: ovcar-3, 1.5 h; summary of the method: as §2
[16] = Cellular uptake in human U87MG cell nucleus incubated for 1 hr followed by compound wash out measured after 24 hrs by gamma counting; format: ADME, cell-based; settings: u-87mg atcc
Summary of the method: (§4)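 U-87 MG cells treated 1 h with 125I-labelled diastereomers, fractionated either immediately or after 24 h in fresh nonradioactive medium; 125I counted in cytoplasm, soluble nuclear fraction and DNA.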

[17] = Cellular uptake in human U87MG DNA incubated for 1 hr followed by compound wash out measured after 24 hrs by gamma counting; format: ADME, cell-based; settings: u-87mg atcc; summary of the method: as §4
[18] = Cellular uptake in human U87MG cell cytoplasm incubated for 1 hr followed by compound wash out measured after 24 hrs by gamma counting; format: ADME, cell-based; settings: u-87mg atcc; summary of the method: as §4
Cholinesterase = Cholinesterase (Homo sapiens, UniProt P06276); assay: Inhibition of human BChE after 24 hrs by microplate reader method
Chain of Cholinesterase (P06276 whole entry): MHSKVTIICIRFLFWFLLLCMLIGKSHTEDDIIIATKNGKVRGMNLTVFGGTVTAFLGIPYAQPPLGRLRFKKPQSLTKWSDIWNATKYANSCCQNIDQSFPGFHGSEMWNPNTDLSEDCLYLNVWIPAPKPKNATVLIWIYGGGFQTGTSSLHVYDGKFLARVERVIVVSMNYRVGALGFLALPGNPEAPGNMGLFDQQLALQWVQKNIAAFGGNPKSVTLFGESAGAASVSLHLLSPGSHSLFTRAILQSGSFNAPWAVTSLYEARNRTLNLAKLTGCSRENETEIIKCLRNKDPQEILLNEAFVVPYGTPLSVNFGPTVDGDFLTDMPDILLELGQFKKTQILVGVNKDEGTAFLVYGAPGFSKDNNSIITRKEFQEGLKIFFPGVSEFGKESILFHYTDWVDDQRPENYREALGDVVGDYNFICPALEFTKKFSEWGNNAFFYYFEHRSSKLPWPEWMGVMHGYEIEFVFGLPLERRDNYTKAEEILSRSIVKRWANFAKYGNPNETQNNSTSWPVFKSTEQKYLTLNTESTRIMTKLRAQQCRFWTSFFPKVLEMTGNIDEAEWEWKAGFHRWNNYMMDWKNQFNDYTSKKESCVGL

[19] = Cellular uptake in human OVCAR3 cell nucleus assessed as per 10^3 cells after 24 hrs by gamma counting; format: ADME, cell-based; settings: ovcar-3, 24 h, 24 h
Summary of the method: (§5)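 OVCAR-3 cells incubated 1 h with 55.5 (0.04) kBq/mL 125I-labelled agent (diastereomer mixtures or resolved slow isomers); fractionated either immediately or after 24 h further growth in fresh nonradioactive medium; 125I in cytoplasm and nucleus counted as cpm/10^3 cells with std dev.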

[20] = Cellular uptake in human OVCAR3 cell cytoplasm assessed as per 10^3 cells after 1 hr by gamma counting; format: ADME, cell-based; settings: ovcar-3, 1 h, 1 h; summary of the method: as §5
[21] = Cellular uptake in human LS 174T cells at 17.5 +/- 0.3 kBq/mL after 3 hrs by gamma counting; format: ADME, cell-based; settings: ls174t; summary of the method: as §2
[22] = Cellular uptake in human OVCAR3 cell nucleus assessed as per 10^3 cells after 1 hr by gamma counting; format: ADME, cell-based; settings: ovcar-3, 1 h, 1 h; summary of the method: as §5
[23] = Cellular uptake in human OVCAR3 cell cytoplasm assessed as per 10^3 cells after 24 hrs by gamma counting; format: ADME, cell-based; settings: ovcar-3, 24 h, 24 h; summary of the method: as §5
OVCAR-3 [24] = assay: Cellular uptake in human OVCAR3 cells at 16.7 +/- 1.2 kBq/mL after 3 hrs by gamma counting; format: ADME, cell-based; settings: ovcar-3, 3 h; summary of the method: as §2
[25] = Cellular uptake in human LS 174T cells at 13.6 +/- 0.4 kBq/mL after 3 hrs by gamma counting; format: ADME, cell-based; settings: ls174t; summary of the method: as §2

In the case of `Cc1cccc2c1OP(=O)(OC[C@H]1O[C@@H](n3cc([125I])c(=O)[nH]c3=O)C[C@@H]1O)OC2` (stereo in doubt; form 1), the K [1] is reported as 5.44 ×10⁻⁴ /min, the Drug uptake (OVCAR-3 [2]) is reported as “Active” and the Drug uptake [3] is reported as “Active”. The t1/2 [4] was 21.2 h, the Drug uptake [5] was “Active” and the Drug uptake [6] was “Active”. The Drug uptake (OVCAR-3 [7]) was “Active”.

For `O=c1[nH]c(=O)n([C@H]2C[C@H](O)[C@@H](COP3(=O)OCc4ccccc4O3)O2)cc1[125I]` (stereo in doubt; form 1), the Drug uptake (OVCAR-3 [8]) was “Active”, the K [1] was 2.25 ×10⁻³ /min and the Activity [9] was 60%. For the same compound, the Drug uptake (OVCAR-3 [10]) was “Dose-dependent effect”, the Drug uptake [11] was “Dose-dependent effect” and the t1/2 [4] was 5.1 h. For the same compound, the Drug uptake [12] was “Active”, the Drug uptake [13] was “Active” and the Drug uptake [14] was “Dose-dependent effect”. For the same compound, the Drug uptake (OVCAR-3 [15]) was “Active”.

With `CC(C)(C)c1cc(C(C)(C)C)c2c(c1F)COP(=O)(OC[C@H]1O[C@@H](n3cc([125I])c(=O)[nH]c3=O)C[C@@H]1F)O2` (stereo in doubt; form 1) the K [1] was 3.01 ×10⁻⁴ /min, the Drug uptake [16] was “Active” and the t1/2 [4] was 38.5 h. The Drug uptake [17] was “Active” and the Drug uptake [18] was “Active”.

For `CC(C)(C)c1cc(C(C)(C)C)c2c(c1F)COP(=O)(O[C@H]1C[C@H](n3cc(I)c(=O)[nH]c3=O)O[C@@H]1CO)O2` (stereo in doubt; form 2), the K [1] was 6.67 ×10⁻⁴ /min, the t1/2 [4] was 17.3 h and the IC50 (Cholinesterase) was > 3 mM.

With `CC(C)(C)c1cc(C(C)(C)C)c2c(c1F)COP(=O)(OC[C@H]1O[C@@H](n3cc([125I])c(=O)[nH]c3=O)C[C@@H]1O)O2` (stereo in doubt) the Drug uptake [19] was 91.6 cpm, the Drug uptake [20] was 87.3 cpm and the Drug uptake [21] was “Active”. The Drug uptake [22] was 7.8 cpm and the Drug uptake [23] was 2.8 cpm.

With `CC(C)(C)c1cc(C(C)(C)C)c2c(c1F)COP(=O)(OC[C@H]1O[C@@H](n3cc([125I])c(=O)[nH]c3=O)C[C@@H]1O)O2` (some centres not stated) the Drug uptake (OVCAR-3 [24]) was “Active” and the Drug uptake [25] was “Active”.
